# Laboratory results published in ChEMBL document CHEMBL1152859, “The novel phosphoramidate derivatives of NSAID 3-hydroxypropylamides: synthesis, cytostatic and antiviral activity evaluations” (Eur J Med Chem, 2009).
# Calls of active or inactive are those of the source. No cut-off for these calls is given here.
# Columns and labels:
# [1] = tested on: Punta Toro virus; test: Antiviral activity against Punta Toro virus infected in african green monkey Vero cells assessed as inhibition of virus-induced cytopathicity; format: functional, organism-based
# Method in brief: (§1)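 Cells were infected with 100 CCID50 of virus for 2 h, then residual virus was removed. Medium with graded compound concentrations was added and cultures were kept 3 days at 37 °C. Cytopathogenicity was scored microscopically. EC50 is the concentration reducing virus-induced cytopathogenicity by 50%.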
# [2] = tested on: Human alphaherpesvirus 3; test: Antiviral activity against Varicella-Zoster virus infected in HEL cells assessed as inhibition of virus-induced cytopathicity; format: functional, organism-based
# [3] = tested on: Human alphaherpesvirus 1; test: Antiviral activity against Herpes simplex virus 1 infected in HEL cells assessed as inhibition of virus-induced cytopathicity; format: functional, organism-based
# [4] = tested on: MCF7; test: Cytostatic activity against human MCF7 cells after 72 hrs by MTT assay; format: functional, cell-based; details: MCF7, 72 h
# Method in brief: (§2)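 Monolayer cells were grown in DMEM with 10% FBS, 2 mM L-glutamine, penicillin and streptomycin at 37 °C under 5% CO2. They were seeded on day 0 at 1 × 10⁴ to 3 × 10⁴ cells/ml and exposed to five 10-fold dilutions (10⁻⁸ to 10⁻⁴ M) for 72 h, with a solvent control. Read-out was MTT. Quadruplicates in three experiments (WI 38: one experiment). IC50 by linear regression of percentage-of-growth.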
# [5] = tested on: Human immunodeficiency virus 2; test: Antiviral activity against HIV2 ROD infected in human CEM cells assessed as inhibition of virus-induced cytopathicity; format: functional, organism-based; details: CCRF-CEM
# [6] = tested on: SW-620; test: Cytostatic activity against human SW620 cells after 72 hrs by MTT assay; format: functional, cell-based; details: SW-620, 72 h; method in brief: as §2
# [7] = tested on: Vaccinia virus; test: Antiviral activity against Vaccinia virus infected in HEL cells assessed as inhibition of virus-induced cytopathicity; format: functional, organism-based; details: Orthopoxvirus vaccinia
# Method in brief: (§3)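 Cell cultures were exposed for 2 h to 100 CCID50 of virus, and residual virus was then removed. Infected cells were further incubated with medium containing varying compound concentrations for 3 days at 37 °C. Virus-induced cytopathogenicity was scored microscopically. EC50 is the concentration giving a 50% reduction of cytopathogenicity.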
# [8] = tested on: Coxsackievirus B4; test: Antiviral activity against Coxsackievirus B4 infected in african green monkey Vero cells assessed as inhibition of virus-induced cytopathicity; format: functional, organism-based; method in brief: as §1
# [9] = tested on: NCI-H460; test: Cytostatic activity against human H460 cells after 72 hrs by MTT assay; format: functional, cell-based; details: NCI-H460, 72 h; method in brief: as §2
# [10] = tested on: Sindbis virus; test: Antiviral activity against Sindbis virus infected in african green monkey Vero cells assessed as inhibition of virus-induced cytopathicity; format: functional, organism-based; method in brief: as §1
# [11] = tested on: Vesicular stomatitis virus; test: Antiviral activity against Vesicular stomatitis virus infected in HEL cells assessed as inhibition of virus-induced cytopathicity; format: functional, organism-based; method in brief: as §3
# [12] = tested on: Coxsackievirus B4; test: Antiviral activity against Coxsackievirus B4 infected in human HeLa cells assessed as inhibition of virus-induced cytopathicity; format: functional, organism-based; method in brief: as §1
# [13] = tested on: Vesicular stomatitis virus; test: Antiviral activity against Vesicular stomatitis virus infected in human HeLa cells assessed as inhibition of virus-induced cytopathicity; format: functional, organism-based; method in brief: as §3
# [14] = tested on: CCRF-CEM; test: Cytostatic activity against human CEM cells after 72 hrs by MTT assay; format: functional, cell-based
# [15] = tested on: Cytomegalovirus; test: Antiviral activity against Cytomegalovirus infected in HEL cells assessed as inhibition of virus-induced cytopathicity; format: functional, organism-based
# Method in brief: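 Confluent HEL fibroblasts were infected with CMV strains Davis and AD-169 at 100 PFU per well for 2 h, then virus was removed. Graded concentrations were added in duplicate and cultures kept 7 days at 37 °C. Cytopathogenicity was scored microscopically after ethanol fixation and Giemsa staining. EC50 is the 50% reduction.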
# [16] = tested on: L1210; test: Cytostatic activity against mouse L1210 cells after 48 hrs by MTT assay; format: functional, cell-based; details: L1210, 48 h
# [17] = Cytostatic activity against human Molt4/C8 cells after 72 hrs by MTT assay; format: functional, cell-based; details: MOLT-4, 72 h
# [18] = tested on: HeLa; test: Cytostatic activity against human HeLa cells after 72 hrs by MTT assay; format: functional, cell-based; method in brief: as §2
# [19] = tested on: MIA PaCa-2; test: Cytostatic activity against human MIAPaCa2 cells after 72 hrs by MTT assay; format: functional, cell-based; details: MIA PaCa-2, 72 h; method in brief: as §2
# [20] = tested on: Mammalian orthoreovirus 1; test: Antiviral activity against Reovirus 1 infected in african green monkey Vero cells assessed as inhibition of virus-induced cytopathicity; format: functional, organism-based; method in brief: as §1
# [21] = tested on: Human immunodeficiency virus 1; test: Antiviral activity against HIV1 3B infected in human CEM cells assessed as inhibition of virus-induced cytopathicity; format: functional, organism-based; details: CCRF-CEM
# [22] = Cytostatic activity against human WI38 cells after 72 hrs by MTT assay; format: ADME, cell-based; details: WI-38, 72 h; method in brief: as §2
# [23] = tested on: Human respirovirus 3; test: Antiviral activity against Parainfluenza-3 virus infected in african green monkey Vero cells assessed as inhibition of virus-induced cytopathicity; format: functional, organism-based; method in brief: as §1
# [24] = tested on: Respiratory syncytial virus; test: Antiviral activity against Respiratory syncytial virus infected in human HeLa cells assessed as inhibition of virus-induced cytopathicity; format: functional, organism-based; method in brief: as §1
# [25] = tested on: Human alphaherpesvirus 2; test: Antiviral activity against Herpes simplex virus 2 infected in HEL cells assessed as inhibition of virus-induced cytopathicity; format: functional, organism-based
smiles,measurement,setting,value
COC(=O)[C@H](C)NP(=O)(OCCCNC(=O)C(C)c1cccc(C(=O)c2ccccc2)c1)Oc1ccc(Cl)cc1 (stereo not given in full),Activity,[1],inactive
same,Activity,[2],inactive
same,Activity,[3],inactive
same,IC50,[4],14 µM
same,Activity,[5],inactive
same,IC50,[6],17 µM
same,Activity,[7],inactive
same,Activity,[8],inactive
same,IC50,[9],18 µM
same,Activity,[10],inactive
same,Activity,[11],inactive
same,Activity,[12],inactive
same,Activity,[13],inactive
same,IC50,[14],40 µM
same,Activity,[15],inactive
same,IC50,[16],44 µM
same,IC50,[17],40 µM
same,IC50,[18],19 µM
same,IC50,[19],14 µM
same,Activity,[20],inactive
same,Activity,[21],inactive
same,IC50,[22],30 µM
same,Activity,[23],inactive
same,Activity,[24],inactive
same,Activity,[25],inactive
